The values that follow come from ChEMBL document CHEMBL1121949, “Species- or isozyme-specific enzyme inhibitors. 8. Synthesis of disubstituted two-substrate condensation products as inhibitors of rat adenylate kinases” (J Med Chem, 1982).

By Ki is commonly meant the dissociation constant of the complex between target and ligand, obtained from inhibition or displacement. Usually Km stands for the concentration of substrate that gives half-maximal velocity.

Values joined by “and” are separate entries in the source; they are usually repeats but may differ in a detail not shown here. Identical values can stand only once.

The target of assay [1] is T1, Adenylate kinase 2, mitochondrial (Rattus norvegicus, UniProt P29410). In words: Inhibitory activity against rat adenylate kinase II was determined in the presence of AMP. The method, boiled down:
(§1)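 Rat adenylate kinase isozymes AK II or AK-M were used, with AMP or ATP as the varied substrate. Substrate and inhibitor constants (Ki) came from steady-state kinetics. ATP derivatives, and P1,P5-pentaphosphate derivatives with Ki above 0.10 mM, were added as 1:1 Mg complexes, made by adding MgSO4 to their stock solutions.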

Assay [2] has as its target T2, Adenylate kinase isoenzyme 1 (Rattus norvegicus, UniProt P39069).
T2 sequence (P39069 whole entry): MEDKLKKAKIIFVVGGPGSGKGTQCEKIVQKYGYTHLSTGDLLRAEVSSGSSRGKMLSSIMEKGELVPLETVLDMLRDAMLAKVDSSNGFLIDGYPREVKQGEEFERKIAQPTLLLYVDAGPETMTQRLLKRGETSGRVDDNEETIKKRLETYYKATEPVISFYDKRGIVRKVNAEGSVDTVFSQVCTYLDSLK
In words: Inhibitory activity against rat Adenylate kinase M isoenzyme in the presence of AMP. The essentials: as §1

Assay [3] has as its target T2, Adenylate kinase isoenzyme 1. In words: Inhibitory activity against rat Adenylate kinase M isoenzyme in the presence of ATP non competitive inhibition. The method, boiled down:
as §1

Assay [4] is described as follows: Inhibitory potency against AK M was calculated using the equation KM(ATP) / Ki(ATP varied).
In assay [5] the target is T1, Adenylate kinase 2, mitochondrial. In words: Inhibitory activity against rat adenylate kinase II was determined in the presence of AMP, competitive inhibition. The method, boiled down: as §1
Assay [6] in a line: Relative potency inhibitory calculated as the ratio of AK-II/AK-M.
Assay [7] in a line: Inhibitory potency against AK II was calculated using the equation KM(ATP) / Ki(ATP varied).
Assay [8] addresses T1, Adenylate kinase 2, mitochondrial. Nature of the assay: Inhibitory activity against rat adenylate kinase II was determined in the presence of ATP, non competitive inhibition. The method, boiled down:
as §1

In assay [9] the target is T2, Adenylate kinase isoenzyme 1. Nature of the assay: Inhibitory activity against rat Adenylate kinase M isoenzyme in the presence of ATPnon competitive inhibition. The essentials:
as §1

Assay [10] deals with T1, Adenylate kinase 2, mitochondrial. In words: Inhibitory activity against rat adenylate kinase II was determined in the presence of ATP, competitive inhibition.
Assay [11] in a line: Inhibitory activity against rat adenylate kinase M (AK-M)isoenzyme in the presence of ATP competitive inhibition. The essentials: as §1
Assay [12] can be described thus: Inhibitory activity against rat adenylate kinase M (AK-M)isoenzyme in the presence of AMP competitive inhibition. The essentials: as §1
Assay [13] has as its target T2, Adenylate kinase isoenzyme 1. Nature of the assay: Inhibitory activity against rat Adenylate kinase M isoenzyme in the presence of ATP non competitive inhibition.
Assay [14] addresses T1, Adenylate kinase 2, mitochondrial. Nature of the assay: Inhibitory activity against rat adenylate kinase II was determined in the presence of AMP, non competitive inhibition. The method, boiled down:
as §1

For assay [15] the target is unchanged. Nature of the assay: Inhibitory activity against rat adenylate kinase II was determined in the presence of AMP, competitive and non competitive inhibition. The essentials:
as §1

Assay [16] can be described thus: Inhibitory activity against rat adenylate kinase M (AK-M)isoenzyme in the presence of AMP non competitive. The method, boiled down: as §1
Assay [17] in a line: Inhibitory activity against rat adenylate kinase M (AK-M)isoenzyme in the presence of ATP non competitive. The method, boiled down: as §1
The target of assay [18] is T2, Adenylate kinase isoenzyme 1. Nature of the assay: Inhibitory activity against rat Adenylate kinase M isoenzyme in the presence of ATP. The method, boiled down:
as §1

Assay [19] has as its target T1, Adenylate kinase 2, mitochondrial. In words: Inhibitory activity against rat adenylate kinase II was determined in the presence of ATP, competitive inhibition. The method, boiled down:
as §1

For assay [20] the target is unchanged. In words: Inhibitory activity against rat adenylate kinase II was determined in the presence of ATP. The method, boiled down: as §1
The target in assay [21] is T2, Adenylate kinase isoenzyme 1. Nature of the assay: Inhibitory activity against rat Adenylate kinase M isoenzyme in the presence of ATP competitive inhibition.

As to `Nc1ncnc2c1ncn2[C@@H]1O[C@H](COP(=O)(O)O)[C@@H](O)[C@H]1O` [ADENOSINE PHOSPHATE], in [1], the Ki was 80 µM. The Km in assay [2] was determined as 580 µM.

Regarding `Nc1ncnc2c1ncn2C1O[C@H](CCP(=O)(O)OP(=O)(O)OP(=O)(O)O)[C@@H](O)[C@H]1O` (stereo partly specified), the Ki in assay [3] was found to be 4000 µM; in [5], 540 µM. For the same molecule, the figures for the Inhibitory potency in [4] and in assay [7] were below 0.095 and 0.17, respectively. The Relative inhibitory potency in assay [6] was above 1.8.

Take `Nc1ncnc2c1ncn2[C@@H]1O[C@H](COP(=O)(O)OP(=O)(O)OP(=O)(O)O)[C@@H](O)[C@H]1O` [ADENOSINE TRIPHOSPHATE]: the Ki in assay [3] was 570 µM; in assay [8], 90 µM.

As to `CCC[C@@H](OP(=O)(O)OP(=O)(O)OP(=O)(O)O)[C@H]1OC(n2cnc3c(N)ncnc32)[C@H](O)[C@@H]1O` (stereo partly specified), the inhibition constant (Ki) in assay [9] stood at 4500 µM; in assay [10], 450 µM. Besides, the results for the Inhibitory potency in assay [4] and in [7] were below 0.084 and 0.2, respectively. In addition, in [6], the Relative inhibitory potency was above 2.4.

With `CCSc1nc2c(N)ncnc2n1C1O[C@H](COP(=O)(O)OP(=O)(O)OP(=O)(O)OP(=O)(O)OP(=O)(O)OC[C@H]2OC(n3cnc4c(N)ncnc43)[C@H](O)[C@@H]2O)[C@@H](O)[C@H]1O` (stereo partly specified), the inhibitory constant (Ki) was 3 µM in assay [11]; 3.5 µM in [12]; 0.06 µM and 0.08 µM in assay [10]. Besides, the values for the Inhibitory potency in assay [4] and in [7] were 190 and 1120, respectively. Also, the Relative inhibitory potency in assay [6] is 5.9.

With `Nc1ncnc2c1ncn2[C@@H]1O[C@H](CO)[C@@H](O)[C@H]1O` [ADENOSINE], the results for the Ki in assay [13], in [8] and in [14] were 82000 µM, 87000 µM and 92000 µM, respectively.

As for `CCC[C@@H](OP(=O)(O)OP(=O)(O)OP(=O)(O)OP(=O)(O)OP(=O)(O)OC[C@H]1OC(n2c(SCC)nc3c(N)ncnc32)[C@H](O)[C@@H]1O)[C@H]1OC(n2cnc3c(N)ncnc32)[C@H](O)[C@@H]1O` (stereo partly specified), the Ki in assay [15] worked out at 63 µM; in assay [11] it was 120 µM; in assay [12] it was 160 µM; in assay [10] it was 52 µM. In addition, the Inhibitory potency is 4.8 in assay [4] and 1.7 in assay [7]. The Relative inhibitory potency in assay [6] is 0.36.

Consider `CCSc1nc2c(N)ncnc2n1C1O[C@H](COP(=O)(O)OP(=O)(O)OP(=O)(O)OP(=O)(O)OP(=O)(O)OC[C@H]2OC(n3c(SCC)nc4c(N)ncnc43)[C@H](O)[C@@H]2O)[C@@H](O)[C@H]1O` (stereo partly specified), for which the Ki was 900 µM in assay [16]; 600 µM in assay [17]; 10 µM and 6.4 µM in assay [10]. For the same molecule, the figures for the Inhibitory potency in [4] and in [7] were below 0.63 and 14, respectively. Moreover, in assay [6], the Relative inhibitory potency is above 22.

Regarding `CCSc1nc2c(N)ncnc2n1[C@@H]1O[C@H](COP(=O)(O)OP(=O)(O)OP(=O)(O)O)[C@@H](O)[C@H]1O`, the Ki in assay [18] was found to be 6100 µM.

Take `C[C@H](OP(=O)(O)OP(=O)(O)OP(=O)(O)O)[C@H]1OC(n2cnc3c(N)ncnc32)[C@H](O)[C@@H]1O` (stereo partly specified): the Ki in [3] turned out to be 1800 µM; in assay [19], 2000 µM. Also, the Inhibitory potency in assay [4] was below 0.21; in assay [7], 0.045.

As for `C[C@@H](OP(=O)(O)OP(=O)(O)OP(=O)(O)O)[C@H]1OC(n2cnc3c(N)ncnc32)[C@H](O)[C@@H]1O` (stereo partly specified), the Ki in assay [18] came out at 1800 µM; in assay [20], 2200 µM. The Relative inhibitory potency in assay [6] is 0.13.

Turning to `CCSc1nc2c(N)ncnc2n1C1O[C@H](COP(=O)(O)OP(=O)(O)OP(=O)(O)OP(=O)(O)OP(=O)(O)O[C@H](C)[C@H]2OC(n3cnc4c(N)ncnc43)[C@H](O)[C@@H]2O)[C@@H](O)[C@H]1O` (stereo partly specified), the Ki in assay [11] came out at 31 µM; in assay [12] it was 31 µM; in [14], 2.8 µM; in assay [10], 1.5 µM. In addition, the Inhibitory potency in [4] was 18.4; in assay [7] it was 60. For the same molecule, the Relative inhibitory potency in [6] was 3.3.

As for `CCC[C@H](OP(=O)(O)OP(=O)(O)OP(=O)(O)O)[C@H]1OC(n2cnc3c(N)ncnc32)[C@H](O)[C@@H]1O` (stereo partly specified), the values for the Inhibitory potency in assay [4] and in assay [7] were 1.9 and 0.2, respectively. The results for the Ki in assay [21] and in [19] were 300 µM and 450 µM, respectively. Moreover, in assay [6], the Relative inhibitory potency is 0.11.
